Source: publication PMC9056355 (RSC Advances, 2020)

Experiments:
mice (immobility in FST) = test: Forced swimming test; format: in vivo, Kunming mice; details: for Antidepressant activity in FST, significance compared with the control group: mice, 40 mg kg^-1; for Relationship between dose and antidepressant activity in FST: mice, 10, 20 and 40 mg kg^-1 (Fig. 3)
Method in brief: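 Kunming mice (18–22 g) with free access to food and water; test compound in 0.5% methylcellulose or DMSO, given by intraperitoneal or subcutaneous injection at 40 mg kg−1; fluoxetine as positive control; test time 0.5 h. Read-out is immobility duration (s) and DID (%), compared with the control group by one-way ANOVA. A dose series of 10, 20 and 40 mg kg−1 was also run.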

5-HT1A receptor = biological target: T1, 5-HT1A receptor (Homo sapiens, UniProt P08908); test: biochemical
T1 sequence (P08908 1-422): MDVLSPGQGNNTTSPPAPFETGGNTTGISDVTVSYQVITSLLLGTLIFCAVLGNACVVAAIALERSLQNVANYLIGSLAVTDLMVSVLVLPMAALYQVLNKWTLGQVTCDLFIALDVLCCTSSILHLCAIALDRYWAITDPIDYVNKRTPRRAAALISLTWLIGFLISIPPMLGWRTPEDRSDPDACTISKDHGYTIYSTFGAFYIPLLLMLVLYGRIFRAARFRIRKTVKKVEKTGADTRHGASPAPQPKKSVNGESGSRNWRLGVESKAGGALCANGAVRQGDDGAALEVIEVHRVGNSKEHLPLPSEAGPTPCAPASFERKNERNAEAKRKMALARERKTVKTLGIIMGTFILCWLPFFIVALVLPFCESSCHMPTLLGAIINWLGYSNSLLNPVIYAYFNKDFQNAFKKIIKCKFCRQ

[1] = system: 5-HT concentration in the mice brain; test: Determination of brain 5-HT concentration by ELISA; format: in vivo; details: 40 mg kg^-1, 1 h after administration, n = 8 (Fig. 5)
mice (immobility in TST) = test: Tail suspension test; format: in vivo; details: 40 mg kg^-1, n = 8 (Fig. 4)
Method in brief: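 Tail suspension test in Kunming mice (18–22 g), used as a second behavioural-despair model to confirm FST findings. Test compound at 40 mg kg−1 in 0.5% methylcellulose or DMSO, injected intraperitoneally or subcutaneously; fluoxetine at the same dose as positive control. Groups compared with control by one-way ANOVA.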

[2] = system: spontaneous locomotor activity of mice; test: Open-field test; format: in vivo; details: 40 mg kg^-1, administered 1 h before the test, n = 8 (Fig. 6)
Method in brief: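 Kunming mice given test compound at 40 mg kg−1 (0.5% methylcellulose or DMSO vehicle; intraperitoneal or subcutaneous) 1 h before placement in a novel open field. Spontaneous activity is counted as line crossings (locomotion), rearing (standing on hind legs) and grooming. n = 8 per group, values as mean ± SEM.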

## O=C1CCc2ccc(OCc3nnc(SCc4ccc(F)cc4)o3)cc2N1 [Compound 5f, 7-((5-((4-Fluorobenzyl)thio)-1,3,4-oxadiazol-2-yl)methoxy)-3,4-dihydroquinolin-2(1H)-one]
Mice (immobility in FST)
  Antidepressant activity in FST, significance compared with the control group: significant

## O=C1CCc2ccc(OCc3nnc(SCc4ccc(Cl)cc4)o3)cc2N1 [Compound 5g, 7-((5-((4-Chlorobenzyl)thio)-1,3,4-oxadiazol-2-yl)methoxy)-3,4-dihydroquinolin-2(1H)-one]
5-HT1A receptor
  Ki: 1.77 ± 0.14 nM

## O=C1CCc2ccc(OCc3nnc(SCc4ccc(C(F)(F)F)cc4)o3)cc2N1 [Compound 5h, 7-((5-((4-Trifluoromethylbenzyl)thio)-1,3,4-oxadiazol-2-yl)methoxy)-3,4-dihydroquinolin-2(1H)-one]
5-HT1A receptor
  Ki: 2.73 ± 0.22 nM

## CC(=O)Nc1cccc(OCc2nnc(SCc3ccccc3Cl)o2)c1 [Compound 10e, N-(3-((5-((2-Chlorobenzyl)thio)-1,3,4-oxadiazol-2-yl)methoxy)phenyl)acetamide]
5-HT1A receptor
  Ki: 2.01 ± 0.18 nM
Mice (immobility in FST)
  Antidepressant activity in FST, significance compared with the control group: high significant

## CC(=O)Nc1cccc(OCc2nnc(SCc3cccc(Cl)c3)o2)c1 [Compound 10f, N-(3-((5-((3-Chlorobenzyl)thio)-1,3,4-oxadiazol-2-yl)methoxy)phenyl)acetamide]
Mice (immobility in FST)
  Antidepressant activity in FST, significance compared with the control group: significant

## CC(=O)Nc1cccc(OCc2nnc(SCc3ccc(Cl)cc3)o2)c1 [Compound 10g, N-(3-((5-((4-Chlorobenzyl)thio)-1,3,4-oxadiazol-2-yl)methoxy)phenyl)acetamide]
[1]
  Effect on brain 5-HT concentration: significantly (p < 0.05) increased the 5-HT concentration
5-HT1A receptor
  Ki: 1.68 ± 0.13 nM
Mice (immobility in TST)
  Antidepressant activity in TST: highly significant
[2]
  Exploratory activity in open-field test (crossing, rearing, grooming): no significant difference
Mice (immobility in FST)
  Antidepressant activity in FST, significance compared with the control group: high significant
  Relationship between dose and antidepressant activity in FST: as the dose increases, the antidepressant activity increases

## CC(=O)Nc1cccc(OCc2nnc(SCc3ccc(C(F)(F)F)cc3)o2)c1 [Compound 10j, N-(3-((5-((4-Trifluoromethylbenzyl)thio)-1,3,4-oxadiazol-2-yl)methoxy)phenyl)acetamide]
5-HT1A receptor
  Ki: 4.14 ± 0.16 nM
Mice (immobility in FST)
  Antidepressant activity in FST, significance compared with the control group: high significant

## CC(=O)Nc1cccc(OCc2nnc(SCc3ccc(C)cc3)o2)c1 [Compound 10m, N-(3-((5-((4-Methylbenzyl)thio)-1,3,4-oxadiazol-2-yl)methoxy)phenyl)acetamide]
Mice (immobility in FST)
  Antidepressant activity in FST, significance compared with the control group: significant

## CNCCC(Oc1ccc(C(F)(F)F)cc1)c1ccccc1 (centres unmarked) [Fluoxetine, reference compound]
[1]
  Effect on brain 5-HT concentration: significantly (p < 0.05) increased the 5-HT concentration
Mice (immobility in FST)
  Relationship between dose and antidepressant activity in FST: as the dose increases, the antidepressant activity increases
